Shown are actives, neighbours in structure and some others; about 3.7% of the full set was active somewhere.
proCasp7 act = counter-screen for procaspase-3 activators: activators of human procaspase-7; P55210; recombinant procaspase-7, Ac-DEVD-pNA absorbance 405 nm; D23A/D198A/D206A triple mutant, cannot self-cleave; scale: DMSO 0, 5 µM enzyme 100; activation, % at 8.5 µM; hit rate 0.093% among 330,000; AID 463210;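 active = percent activation above the screen-wide mean plus 3 SD, cut at about 25% in these data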
Target sequence (P55210 whole entry D23A/D198A/D206A): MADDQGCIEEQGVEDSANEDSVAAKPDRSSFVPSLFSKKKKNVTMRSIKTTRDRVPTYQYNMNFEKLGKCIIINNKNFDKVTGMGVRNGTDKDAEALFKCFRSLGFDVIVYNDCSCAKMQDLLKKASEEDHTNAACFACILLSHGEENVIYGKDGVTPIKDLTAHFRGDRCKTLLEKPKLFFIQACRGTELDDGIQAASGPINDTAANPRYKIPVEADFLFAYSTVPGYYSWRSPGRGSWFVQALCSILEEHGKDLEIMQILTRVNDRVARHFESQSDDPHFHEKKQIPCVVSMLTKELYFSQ
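Replicates: singlicate. Assay system: Procaspase-7 triple mutant (PC-7 D3A). Signal: 405 nm absorbance of p-nitroaniline. Times: 1 h preincubation, 2 h reaction. Buffer or medium: Zinc-free HEPES pH 7.4 with 300 mM NaCl, 0.01% Triton X-100. Also added: DEVD-pNA substrate. Benchmarks: DMSO wells as 0%, DMSO with 5 µM added PC-7 as 100%.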
proCasp3 act = activators of human procaspase-3 | P42574 | recombinant procaspase-3 D3A, Ac-DEVD-pNA absorbance 405 nm | activation, % at 8.5 µM | hit rate 0.11% among 330,000;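 active = activation above the mean of all tested compounds plus 3 SD, cut at about 21% in these data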;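 note: 0% = DMSO alone and 100% = DMSO wells spiked with extra 5 µM PC-3 D3A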
Target sequence (P42574 whole entry D9A/D28A/D175A): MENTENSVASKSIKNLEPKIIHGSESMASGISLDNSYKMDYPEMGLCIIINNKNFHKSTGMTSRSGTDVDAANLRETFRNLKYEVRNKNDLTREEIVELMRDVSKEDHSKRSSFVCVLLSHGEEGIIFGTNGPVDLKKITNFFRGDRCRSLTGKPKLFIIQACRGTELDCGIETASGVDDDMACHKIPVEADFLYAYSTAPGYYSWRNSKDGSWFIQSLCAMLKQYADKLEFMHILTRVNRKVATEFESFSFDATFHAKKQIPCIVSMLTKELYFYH
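Technique: 405 nm absorbance of p-nitroaniline, reads at 0 and 120 min; Test system: Procaspase-3 D3A mutant; Incubation: 1 h enzyme-compound preincubation, then 2 h substrate reaction, 25 °C; Repeats: singlicate, each compound tested once; Benchmarks: low control DMSO wells, high control DMSO plus 5 µM PC-3 D3A.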
MPTP block = permeability transition pore inhibition. isolated mouse mitochondria, Ca2+ swelling absorbance, 30 min. AID 602449. hit rate 1.4% among 360,000. inhibition, % at 10 µM;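 active = inhibition of 50% or more, scaled per plate between neutral and stimulator controls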;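 note: 0% = DMSO wells given calcium and 100% = 1 mM EGTA wells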
aDG glyco act = alpha-DG glycosylation activation. Pro5-aDG cells, alpha-DG glycosylation AlphaScreen (IIH6); 0% Pro5, 100% B10-LARGE cell signal. activation, % at 10 µM. hit rate 0.22% among 360,000. AID 624168;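 active = activation of at least 8% versus controls, or a plate z-score of at least 8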;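 note: Pro5 are CHO cells carrying HIG-tagged alpha-DG that lacks glycosylation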
GRIN3A LBD mod = modulates the human NR3A ligand-binding domain. hit rate 2.5% among 340,000. Tm shift relative to glycine control, % at 25 µM. AID 1259313. NR3A LBD differential scanning fluorimetry, Tm shift; 0% = protein alone, 100% = glycine-bound protein;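 active = melting temperature shift of at least 10% of the positive control shift, at one fixed dose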
Active calls of the source: *; . = no result shown.

SMILES	proCasp7 act	proCasp3 act	MPTP block	aDG glyco act	GRIN3A LBD mod
COc1ccc(NC(=S)Nc2cc(-c3ccccc3)[nH]n2)cc1Cl	-11	-7	3	0	34*
COc1ccc(NC2CCCN(C(=O)CCc3scnc3C)C2)cc1 (configuration not stated)	7	-2	1	0	14*
O=C(Nc1nc2ccc(Cl)cc2s1)c1ccc(N2CCCCC2)c([N+](=O)[O-])c1	17	-5	14	0	15*
CCOC(=O)c1[nH]c2ccc(OC)cc2c1NC(=S)N1CCN(c2cccc(C)c2C)CC1	-16	-15	2	0	12*
CC1(C)CSC(C)(C)C(=O)N1	.	.	-3	0	0
Cc1ccc2[nH]c(O)c(N=NC(=O)CCc3ccccc3)c2c1Br	-4	9	13	1	17*
COc1ccc(/C=C2\SC(=S)N(CCC(=O)Nc3cccc(O)c3)C2=O)cc1	.	.	0	1	35*
CCOC(=O)c1nn(-c2ccccc2)cc1O	-9	3	-1	0	10*
O=C1/C(=C/c2ccccc2)Oc2cc(OC(=O)N3CCOCC3)ccc21	-1	-5	1	1	20*
Cc1c(Cl)cccc1NC(=O)COC(=O)Cn1cnc2c1c(=O)n(C)c(=O)n2C	-2	12	-1	0	2
CCC(=O)N1CCc2cc(S(=O)(=O)N3CCN(c4ccccc4Cl)CC3)ccc21	11	13	-2	0	-1
CCCOc1ccc(CC(=O)NNC(=S)Nc2ccccc2)cc1Br	-7	-11	39	0	19*
CC(=O)N1C[C@H]2CON(C)[C@H]2C[C@H]1c1ccc(-c2cccnc2)cc1	.	.	-2	0	.
COCC(=O)Nc1cc(Cl)ccc1C	1	-8	-1	0	-2
COC(=O)C(C(=O)OC)C1C=CCN(C(C)=O)C1 (configuration not stated)	.	.	0	0	0
COc1cccc(C(=O)NCC(=O)N/N=C/c2c(C)[nH]c3ccccc23)c1	-16	12	0	4	-2
CCCN1CCC(NC(=O)Nc2ccc([N+](=O)[O-])cc2)CC1	14	-2	3	0	-2
Cc1ccc(-c2cc(C(=O)N/N=C/c3ccccc3O)n[nH]2)o1	-54	-53	-1	0	31*
CCc1nc2c(OCCOc3ccc(F)cc3)cccn2c1N(C)C(=O)C(C)C	.	.	-1	0	.
C[C@H](CO)N1C[C@H](C)[C@H](CN(C)Cc2ccc(Oc3ccccc3)cc2)Oc2ccc(NC(=O)Nc3cccc4ccccc34)cc2CC1=O	4	10	1	1	12*
O=C(N/N=C/c1ccc(Cl)c([N+](=O)[O-])c1)c1ccc2nc[nH]c2c1	-2	-7	-1	0	13*
CCC(C)C(CO)NCCCn1cnc2c(OCc3ccccc3)ncnc21 (configuration not stated)	.	.	0	0	.
COc1ccc(C(=O)N2CCOCC2c2cc(C(=O)NCc3ccccc3)no2)cc1 (configuration not stated)	.	.	0	0	.
O=C(NCc1ccccc1)C(C1CC1)n1c(Cc2cc(F)cc(F)c2)nc2ccccc21 (configuration not stated)	.	.	0	1	.
CCOc1ccc(/C=C(\C#N)C(=O)NCC2CCCO2)cc1OCC (configuration not stated)	1	-4	0	0	13*
SMILES	proCasp7 act	proCasp3 act	MPTP block	aDG glyco act	GRIN3A LBD mod
COc1cccc(Nc2nc(-c3sc(C)nc3C)cs2)c1	7	6	-1	1	12*
O=C(NC(c1ccccc1)c1c(O)ccc2ccccc12)c1ccccc1Cl (configuration not stated)	-2	5	47	0	11*
O=C(Nc1ccc(S(=O)(=O)N2CCOCC2)cc1)c1ccc([N+](=O)[O-])s1	5	7	1	0	29*
Cc1ccc(C(=O)/C=C/Nc2cccc(O)c2)cc1	-13	-18	3	0	10*
Cc1cc(NC(=S)N(CCCN2CCOCC2)Cc2ccco2)ccc1Cl	-9	-4	2	0	13*
O=C(NCc1ccco1)c1ccc2sc([C@@H]3O[C@H](CO)[C@@H](O)[C@H]3O)nc2c1	.	.	0	0	.
COc1cc(/C=N/N=C(/N)c2nonc2N)cc(Br)c1OCc1ccccc1C	2	2	2	0	15*
CC(=O)O[C@H]1[C@@H](O)[C@H](O)[C@H](Oc2c(O)c(C)c3c4c2[C@@H](C)CC[C@@H]4[C@@H](C)C[C@@H]3C=C(C)C)O[C@H]1C	.	.	3	0	.
CCOc1ccc(CCNC(=O)c2ccc(Cl)c(S(=O)(=O)N3CCOCC3)c2)cc1OCC	11	-5	-2	0	0
COCCNC(=O)C1CCCN(C(=O)c2sccc2C)CC1 (configuration not stated)	.	.	-1	0	.
COC(=O)[C@H]1C[C@H](OC(=O)Nc2cccs2)[C@@]2(O)CN(S(=O)(=O)c3ccc(C)cc3)CC2[C@H]1C(=O)OC (some centres not stated)	.	.	0	0	.
CCCc1nc2ccccc2c(C(=O)OCC(=O)Nc2ccc(S(=O)(=O)N3CCOCC3)cc2)c1CC	-2	-3	33	0	18*
CN(C)CCCN1c2ccc(O)cc2Sc2ccc(Cl)cc21	.	.	1	0	.
N/C(=N\OC(=O)c1cccc(Br)c1)c1ccc([N+](=O)[O-])cc1	-10	6	2	0	14*
CCOc1ccc(OCCSc2nc3ccccc3o2)cc1	1	5	1	0	21*
COc1cc(F)ccc1-c1csc(C(NC(C)=O)c2ccc(F)c(F)c2)n1 (configuration not stated)	.	.	-1	0	.
COc1ccc(CC(=O)N(C)CC(=O)Nc2ccc(F)cc2)cc1S(=O)(=O)N1CCOCC1	2	-1	-2	0	2
Cc1nc2ccc(NC(=O)c3ccc(Cl)s3)cc2s1	-5	5	0	0	27*
Cc1nnc(NC(=O)c2ccc(N3CCCC3=O)cc2)s1	.	.	-1	0	1
COc1ccc(NC(=O)C2(C)Cc3c(-c4ccc5c(c4)OCO5)ccnc3O2)cn1 (configuration not stated)	.	.	1	0	.
O=[N+]([O-])c1ccc(N/N=C/c2cccc(O)c2)cc1	-30	-13	2	0	26*
COc1ccc(-c2n[nH]c(C)c2-c2cnn(-c3ccccc3)c2)c(O)c1C	9	8	14	0	24*
CC(C)c1ccccc1NC(=S)NCCCn1ccnc1	13	-6	3	0	0
COc1ccc2oc(=O)c(-c3csc(Nc4ccc(O)cc4)n3)cc2c1	-24	-5	1	0	11*
Cc1cc(Cl)c(S(=O)(=O)N2CCCCCC2)cc1OCC(=O)NC1CCCCC1	-7	-3	37	0	-5

Screening results: PubChem, several laboratories
